Series [1] is described as follows: MRT in Wistar Hannover rat at 0.3 to 0.5 mg/kg, iv by LC-MS/MS analysis. The series is classed as ADME, organism-based. Conditions: in vivo, dose 0.3-0.5 mg/kg, time <=24 hrs; call rule not given here. The essentials:
(§1)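 Male Wistar Hannover rats, catheterized under isoflurane; one day later iv injection into lateral tail vein at 0.3 to 0.5 mg/kg in plasma containing 2% DMSO. Blood sampled via catheter from 0.033 to 24 h. Plasma precipitated with acetonitrile, analysed by LC-MS/MS (10 mM ammonium acetate pH 3.0/acetonitrile gradient). PK parameters calculated from plasma concentrations.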

Series [2] can be described thus: AUC/dose in Wistar Hannover rat at 0.3 to 0.5 mg/kg, iv by LC-MS/MS analysis. The format is ADME, organism-based. Conditions: in vivo, dose 0.3-0.5 mg/kg, time <=24 hrs. The method, boiled down: as §1
Series [3] is described as follows: Volume of distribution at steady state in Wistar Hannover rat at 0.3 to 0.5 mg/kg, iv by LC-MS/MS analysis. The format is ADME, organism-based. Conditions: in vivo, dose 0.3-0.5 mg/kg, time <=24 hrs, read-out: Vdss. The method, boiled down: as §1
A short description of series [4]: Oral bioavailability in Wistar Hannover rat at 1 mg/kg by LC-MS/MS analysis. Conditions: in vivo, time <=24 hrs. The format is ADME, organism-based. The method, boiled down: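 Catheterized male Wistar Hannover rats dosed by gavage at 1 mg/kg in 10% ethanol/40% PEG/50% water. Blood taken via catheter at 0.083 to 24 h. Plasma precipitated with acetonitrile and analysed by LC-MS/MS. Bioavailability derived against iv dosing at 0.3 to 0.5 mg/kg.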

A short description of series [5]: Half life in Wistar Hannover rat at 0.3 to 0.5 mg/kg, iv by LC-MS/MS analysis. The format is ADME, organism-based. Conditions: in vivo, dose 0.3-0.5 mg/kg, time <=24 hrs. The method, boiled down: as §1
The nature of series [6]: Blood clearance in Wistar Hannover rat at 0.3 to 0.5 mg/kg, iv by LC-MS/MS analysis. The format is ADME, organism-based. Conditions: whole blood, dose 0.3-0.5 mg/kg, time <=24 hrs. The essentials: as §1
Series [7] concerns the target T1, Nuclear receptor subfamily 1 group I member 2 (Homo sapiens, UniProt O75469).
T1 sequence (O75469 whole entry): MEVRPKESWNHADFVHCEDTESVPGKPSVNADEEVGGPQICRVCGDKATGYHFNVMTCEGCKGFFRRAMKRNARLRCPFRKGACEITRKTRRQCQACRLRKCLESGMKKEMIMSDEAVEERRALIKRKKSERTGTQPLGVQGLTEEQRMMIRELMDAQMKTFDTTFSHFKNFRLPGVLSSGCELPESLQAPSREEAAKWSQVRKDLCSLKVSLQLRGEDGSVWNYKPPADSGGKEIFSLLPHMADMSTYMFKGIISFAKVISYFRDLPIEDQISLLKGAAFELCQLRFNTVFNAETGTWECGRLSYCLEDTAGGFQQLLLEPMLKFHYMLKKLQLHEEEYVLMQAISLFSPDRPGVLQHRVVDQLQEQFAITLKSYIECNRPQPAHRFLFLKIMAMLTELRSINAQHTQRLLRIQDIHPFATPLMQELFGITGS
As to the kind of experiment: Activation of human PXR expressed in human HepG2 cells. The format is ADME, cell-based. The essentials: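 HepG2 cells transiently co-transfected with human PXR and a luciferase reporter under the human CYP3A4 promoter, 48 h before readout. 24 h after seeding, 1:3 serial dilutions (2 nM to 50 μM, 0.5% DMSO) added. Luminescence normalized to rifampicin (100%) and DMSO (0%). MEC is the lowest concentration raising signal above 4-fold SD of DMSO background.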

Series [8] can be described thus: Clearance in Wistar rat hepatocytes at 1 uM incubated up to 90 mins by LC-MS/MS analysis. The series is classed as ADME, cell-based, Hepatocyte. Conditions: Wistar. The method, boiled down: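 Fresh male Wistar rat hepatocytes, 1 × 10⁶ viable cells/mL, in Williams' medium E at 37 °C, pH 7.4, with 1 μM substrate and <1% acetonitrile. Samples at 2–90 min quenched in acetonitrile and analysed by LC-MS/MS.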

Series [9] is described as follows: Ratio of drug level in blood to plasma in Wistar Hannover rat at 0.3 to 0.5 mg/kg, iv by LC-MS/MS analysis. Conditions: blood and plasma, dose 0.3-0.5 mg/kg, time <=24 hrs. The format is ADME, organism-based.
The nature of series [10]: Permeability from apical to basolateral side in human Caco2 cells incubated for 2 hrs by LC-MS/MS analysis. The format is ADME, cell-based. Conditions: Caco-2. The essentials: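 Caco-2 cells grown 15 d on 0.4 μm inserts, TEER ≥600 Ω. Compound (DMSO stock diluted 100-fold) in HBSS pH 7.4 with 10 mM HEPES and 20 mM glucose, added apically or basolaterally. Incubated 2 h at 37 °C and analysed by LC-MS/MS. Papp = (Vr/P0)·(1/S)·(P2/t); mean and SD.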
Background: Caco-2 monolayers are a common model of the intestinal barrier.

The subject of series [11] is Plasma. As to the kind of experiment: Anticoagulation activity in human plasma assessed as drug level causing doubling of prothrombin time incubated for 3 mins. The series is classed as functional. Conditions: 0.05 h. The essentials: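 Citrated human plasma (0.11 M citrate 1:9, spun ~4000g 15 min) incubated with compound at 37 °C for 3 min. Clotting started with thromboplastin and time to coagulation recorded. Value is the concentration doubling clotting time (PT or aPTT).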

In series [12] the test system is Cytochrome P450. Briefly: Inhibition of CYP450 (unknown origin) at 20 uM. Conditions: human. The series is classed as ADME, protein assay.
Series [13] has as its target T1, Nuclear receptor subfamily 1 group I member 2. As to the kind of experiment: Activation of human PXR human hepatocytes assessed as induction of CYP3A4 mRNA expression incubated for 48 hrs by qPCR analysis. The series is classed as ADME, tissue-based, Hepatocyte. The method, boiled down:
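Human hepatocytes in collagen sandwich, cultured 1 d, then treated with eight 1:3 serial concentrations for 2 consecutive days with daily media change. mRNA isolated on magnetic beads, reverse transcribed, and quantified by TaqMan qRT-PCR against actin/tubulin. Fold induction over vehicle by ΔΔCt; NOEL reported.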
Background: Quantitative PCR measures a nucleic acid by following its amplification.

Bounds are passed on as bounds.

Results on 4 compounds are retold here after ChEMBL document CHEMBL4665889, “Design, Synthesis, and Pharmacological Characterization of a Neutral, Non-Prodrug Thrombin Inhibitor with Good Oral Pharmacokinetics” (J Med Chem, 2020).

Take `CCCCCCOC(=O)NC(=N)c1ccc(NCc2nc3cc(C(=O)N(CCC(=O)OCC)c4ccccn4)ccc3n2C)cc1` [DABIGATRAN ETEXILATE]: the MRT (as a rule, the average time that molecules of a dose stay in the body) in series [1] was 1.6 h. Further, the AUC/dose in series [2] was found to be 3 kg·h/L. For the same compound, the Vd in [3] was found to be 0.54 L/kg. Besides, in [4], the bioavailability (commonly the share of a dose that reaches the circulation, judged against a reference dose that is usually intravenous) amounted to 1.9%. Also, the half-life (as a rule, how long it takes for the measured level to halve) in series [5] is 1.2 h. In series [6], the clearance (as a rule, the rate of elimination divided by the concentration) is 9.83 mL/min/kg.
The compound `COc1cc(C(=O)N2CCOC(C)(CCO)C2)cc2nc(N[C@H](C)c3cccc(Cl)c3)oc12` (stereo partly drawn) had an MRT in series [1] of 1.8 h. The AUC/dose in [2] amounted to 0.33 kg·h/L. Also, the MEC in series [7] amounted to 0.58 µM. In series [3], the Vd was found to be 5.6 L/kg. In series [8], the CLhep predicted at 1 µM is 43.3 mL/min/kg. In [4], this compound returned a bioavailability of 38%. Also, in [9], the blood plasma ratio was 1.07. In series [5], this compound showed a half-life of 2.7 h. The clearance in [6] was 48.3 mL/min/kg.
Take `COc1cc(C(=O)N2CC[C@@H](O)[C@H](C)C2)cc2nc(NCc3cccc(Cl)c3)oc12`: in series [1], the mean residence time (MRT) is 1.1 h. This compound also registered an AUC/dose in [2] of 0.48 kg·h/L. This compound came in with an MEC in [7] of 0.69 µM. In addition, in series [3], the Vd was determined as 2.4 L/kg. For the same compound, the CLhep predicted at 1 µM in series [8] is 38.3 mL/min/kg. For the same compound, in series [10], the Papp A→B (commonly the apparent permeability from the apical to the basolateral side of a cell layer) at 2 h was 12.6 ×10⁻⁶ cm/s. Besides, the bioavailability in series [4] was determined as 46%. Besides, the 2PT in series [11] was 6 µM. Also, the “inhibition (INH)” value in series [12] is reported as “Not Active”. In series [13], the NOAEL (as a rule, the highest dose or exposure tested at which no adverse effect was seen) turned out to be 370 ng/mL. For the same compound, the blood plasma ratio in series [9] stood at 1.24. In addition, the half-life in [5] was 1.3 h. In [6], this compound showed a clearance of 28.3 mL/min/kg.
In turn, `COc1cc(C(=O)N2CC(C)(CCO)OC[C@H]2C)cn2nc(NCc3cccc(Cl)c3)nc12` (stereo partly drawn) showed an MRT in [1] of 0.36 h. The AUC/dose in series [2] came out at 0.16 kg·h/L. The same compound registered an MEC in series [7] of 15 µM. Besides, in [3], the Vd came out at 2.2 L/kg. In addition, the CLhep predicted at 1 µM in series [8] was 46.7 mL/min/kg. In series [10], this compound gave an apical-to-basolateral permeability (Papp A→B) at 2 h of 8.1 ×10⁻⁶ cm/s. In addition, the NOAEL in series [13] is more than 10000 ng/mL. Besides, the blood plasma ratio in series [9] came out at 1.35. This compound gave a half-life in [5] of 0.32 h. The compound also gave a clearance in [6] of 76.7 mL/min/kg.
